Measurements from the array DNA melting data of Ke et al. (doi:10.1101/2024.01.08.574731).

Assays:
[1] = melting temperature; fluorescence melt of hairpins on a sequencing array, two-state fit, raised by 9.35 °C to match UV melts; conditions: sodium 0.088 M
Outline: (§1)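 On a sequenced MiSeq flow cell, library hairpins with annealed Cy3 and quencher oligos were imaged for Cy3 fluorescence in 2.5 °C steps up to 60 °C, in 50 mM Na-HEPES pH 8.0, 25 mM NaCl. Normalisation used pre-quench Cy3 and control constructs. Bootstrapped two-state fits gave melting temperature and folding enthalpy, combined by inverse variance across four replicates and with fitted temperatures raised by 9.35 °C to match UV melts.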

[2] = folding enthalpy; higher = less favourable; fluorescence melt of hairpins on a sequencing array, two-state fit; conditions: sodium 0.088 M
Outline: as §1

Row | Sequence | Tm [1] | folding enthalpy [2]
1 | GATGAACCGAAAGGTATC (((..(((....)))))) | 28.8 °C | -12.9 kcal/mol
2 | CAATTGAAAAATTG (((((....))))) | 35.6 °C | -13.6 kcal/mol
3 | GTCTAAGAAATTAGAC ((((((....)))))) | 40.4 °C | -25.8 kcal/mol
4 | GATCGGTAGGCCGATC ((((((....)))))) | 57.9 °C | -40.5 kcal/mol
5 | GATCTGTGTTCAGATC ((((((....)))))) | 51.7 °C | -34.2 kcal/mol
6 | GATCGTTTAGACGATC ((((((....)))))) | 55.6 °C | -38.2 kcal/mol
7 | CGTTCGGAAACGAGACG ((((((....))).))) | 39 °C | -24.1 kcal/mol
8 | GGCACTACGAAAGTAGCC (((..(((....)))))) | 39.3 °C | -11.9 kcal/mol
9 | GATCTGCCGGCAGATC ((((((....)))))) | 62.3 °C | -53.3 kcal/mol
10 | ATGCTGAAAAGCAT (((((....))))) | 50.8 °C | -18.6 kcal/mol
11 | GGATGTCCGAAAGGATCC (((..(((....)))))) | 32.2 °C | -14.3 kcal/mol
12 | GATCTGAAGGCAGATC ((((((....)))))) | 45.3 °C | -41.9 kcal/mol
13 | GTTCGGGGAAACTCGAAC (((((.(....).))))) | 51.3 °C | -30.8 kcal/mol
14 | GATCTTGTTAAAGATC ((((((....)))))) | 53.7 °C | -37.3 kcal/mol
15 | GACTGCGAAAGCACTGTC ((((((....)))..))) | 39.9 °C | -12.8 kcal/mol
16 | GATGGTGGAAACGTCATC ((((..(....)..)))) | 33.3 °C | -19.6 kcal/mol
17 | GCTAGTGGAAACATTAGC ((((.((....)).)))) | 42.7 °C | -28.3 kcal/mol
18 | GCGGATCGAAAGATGCGC (((.(((....))).))) | 66.3 °C | -38.6 kcal/mol
19 | GCGGATGGAAACATCTGC ((.((((....)))).)) | 54.4 °C | -47.5 kcal/mol
20 | GTATCAGCGAAAGCTTAC (((..(((....)))))) | 26.3 °C | -8.4 kcal/mol
21 | GGGTTGGGAAACTAGCCC (((.(.(....).).))) | 42 °C | -21.4 kcal/mol
22 | GGAGTTGGAAACGACTCC (((((.(....).))))) | 54.9 °C | -23.2 kcal/mol
23 | GTCTGAGGAAACTCGGAC (((.(((....))).))) | 49.4 °C | -36.2 kcal/mol

Row | Sequence | Tm [1] | folding enthalpy [2]
24 | GGTAAGCCGAAAGGCACC (((..(((....)))))) | 42 °C | -15.4 kcal/mol
25 | GGGCCTGCGAAAGCACCC (((..(((....)))))) | 50.5 °C | -9.63 kcal/mol
26 | GCACACGAAAGTGTTGC ((((((....))).))) | 53.8 °C | -32.5 kcal/mol
27 | GCGTTATTACGC ((((....)))) | 53.9 °C | -26 kcal/mol
28 | GTGACTCGAAAGAGACAC (((.(((....))).))) | 54.3 °C | -32.1 kcal/mol
29 | GTGATTCGAAAGAACCAC (((.(((....))).))) | 44.8 °C | -33.2 kcal/mol
30 | CTAATGAAAATTAG (((((....))))) | 26 °C | -7.43 kcal/mol
31 | GATACTGGAAACGGTATC (((((.(....).))))) | 42.7 °C | -30.4 kcal/mol
32 | GAGTCCGAAAGGAACCTC ((((((....)))..))) | 33 °C | -16.5 kcal/mol
33 | GCACCGGGAAACTGGTGC (((((.(....).))))) | 61.2 °C | -41 kcal/mol
34 | GATCAGCGGCCTGATC ((((((....)))))) | 49.8 °C | -36.9 kcal/mol
35 | GATAAAGGAAACTTTATC (((((((....))))))) | 44.4 °C | -31.7 kcal/mol
36 | GAGACGACGAAAGTCCTC (((..(((....)))))) | 26.8 °C | -16.7 kcal/mol
37 | GCTAGCCGAAAGGCAAGC (((.(((....))).))) | 60 °C | -27 kcal/mol
38 | GACCGCCGAAAGGCGTC (((.(((....)))))) | 45.4 °C | -8.69 kcal/mol
39 | GGGCTTCGAAAGAACCCC (((.(((....))).))) | 47.6 °C | -20.5 kcal/mol
40 | GATCTTCCACAAGATC ((((((....)))))) | 41.5 °C | -35.2 kcal/mol
41 | GACCCGGGAAACCAGGTC ((((.((....)).)))) | 45.8 °C | -27.5 kcal/mol
42 | GTGTAGCGAAAGCTTCAC (((.(((....))).))) | 51.8 °C | -32 kcal/mol
43 | CGGGGCCGGAAACGGCCG (((..(((....)))))) | 53.8 °C | -4.87 kcal/mol
44 | GTCGACGCGAAAGCGGAC (((..(((....)))))) | 45.4 °C | -12.8 kcal/mol
45 | GGCAAAGGAAACTTTACC ((.((((....)))).)) | 30.1 °C | -27.4 kcal/mol
46 | GCGTAGCGAAAGCAACGC ((((.((....)).)))) | 66.7 °C | -21.1 kcal/mol

Row | Sequence | Tm [1] | folding enthalpy [2]
47 | GCGTAGCGAAAGCGATGC ((.(.((....)).).)) | 51.6 °C | -13.9 kcal/mol
48 | GATCATAGGCATGATC ((((((....)))))) | 48.5 °C | -32.4 kcal/mol
49 | GTGACCCGAAAGGGCCAC (((.(((....))).))) | 59.5 °C | -41 kcal/mol
50 | GATCTATCTATAGATC ((((((....)))))) | 47.4 °C | -38 kcal/mol
51 | GGATAAGCGAAAGCTTCC (((..(((....)))))) | 35.5 °C | -12.4 kcal/mol
52 | GATCGGCGTCCGATC ((((((...)))))) | 56.4 °C | -40.5 kcal/mol
53 | GATCTTCTCAAGATC ((((((...)))))) | 46.7 °C | -33.3 kcal/mol
54 | TTCTCGAAAGAGAA (((((....))))) | 49.1 °C | -15.2 kcal/mol
55 | GCAACCACGAAAGTGTGC (((..(((....)))))) | 41.7 °C | -17.4 kcal/mol
56 | GAGGGCGGAAACGCCTTC ((.((((....)))).)) | 50.5 °C | -13.8 kcal/mol
57 | GTAATAACGAAAGTTTAC (((..(((....)))))) | 26.8 °C | -10.5 kcal/mol
58 | GCCGTAGAAATACGGC ((((((....)))))) | 64 °C | -42.4 kcal/mol
59 | GATCGGCCGTCCGATC ((((((....)))))) | 58.3 °C | -39.7 kcal/mol
60 | GATCTCCACAGAGATC ((((((....)))))) | 55.7 °C | -32.4 kcal/mol
61 | GCGTTGCGAAAGCTTCGC (((..((....))..))) | 64 °C | -14.3 kcal/mol
62 | GTCGCACGAAAGTGAGAC (((.(((....))).))) | 59.5 °C | -30.6 kcal/mol
63 | GGTGTTCGAAAGAATACC (((.(((....))).))) | 53.6 °C | -45.6 kcal/mol
64 | GATCATTTCGATGATC ((((((....)))))) | 49.2 °C | -41.6 kcal/mol
65 | CGTACCGGAAACGGGACG (((.(((....))).))) | 64.8 °C | -36.4 kcal/mol
66 | GTTCGCGAAAGCGGAAC ((((((....))).))) | 54.4 °C | -17.6 kcal/mol
67 | GATCTATCGATAGATC ((((((....)))))) | 48 °C | -44.3 kcal/mol
68 | GCCGGCGAAAGCCAGGGC ((((((....)))..))) | 63.1 °C | -18.7 kcal/mol
69 | GGTACGGGAAACCGTGCC ((.((((....)))).)) | 59.7 °C | -40.9 kcal/mol

Row | Sequence | Tm [1] | folding enthalpy [2]
70 | GCTCACGAAAGTGCGAGC ((((((....)))..))) | 38.7 °C | -19.8 kcal/mol
71 | GCGTGCGAAAGCATACGC ((((((....)))..))) | 63.9 °C | -28.9 kcal/mol
72 | CGTACGGAAACGTGGACG ((((((....)))..))) | 35.2 °C | -15.1 kcal/mol
73 | GAGACGCGAAAGCGACTC (((.(((....))).))) | 66.4 °C | -24.9 kcal/mol
74 | GGGAGCGAAAGCTACCC ((((((....))).))) | 62.8 °C | -15.7 kcal/mol
75 | GGGGTTGGAAACAACCTC (.(((((....))))).) | 52.5 °C | -31.5 kcal/mol
76 | GCAGACGGAAACATCTGC (((((.(....).))))) | 44.5 °C | -29.9 kcal/mol
77 | GTGATTGAAAAATCAC ((((((....)))))) | 51.7 °C | -29.5 kcal/mol
78 | GATCGAAGTTCGATC ((((((...)))))) | 50.3 °C | -38.4 kcal/mol
79 | GATCATTCAATGATC ((((((...)))))) | 47.1 °C | -30.6 kcal/mol
80 | GATCGTTGAACGATC ((((((...)))))) | 53.6 °C | -32.2 kcal/mol
81 | GCGTCGTAACGC ((((....)))) | 55.3 °C | -21.4 kcal/mol
82 | GGACGGGGAAACTCGTCC (((((.(....).))))) | 58 °C | -41 kcal/mol
83 | GACGGTGGAAACACCATC ((.((((....)))).)) | 36.5 °C | -16.2 kcal/mol
84 | GCCCCGCGAAAGCTGAGC ((.(.((....)).).)) | 35 °C | -10.7 kcal/mol
85 | CGCGGAAAAACAACAACCGCG ((.................)) | 44.5 °C | -25.1 kcal/mol
86 | GGTGTCCGAAAGGATACC (((.(((....))).))) | 59.9 °C | -41.5 kcal/mol
87 | GCAGCTGGAAACAACTGC ((((.((....)).)))) | 46.6 °C | -39.9 kcal/mol
88 | GTGAGGGGAAACTCTCAC (((((.(....).))))) | 49.4 °C | -32 kcal/mol
89 | GCTGACCCGAAAGGGAGC (((..(((....)))))) | 41.8 °C | -14.7 kcal/mol
90 | GATTAAGGAAACTTGATC (((.(((....))).))) | 30.3 °C | -26.6 kcal/mol
91 | GCGTTCCCGAAAGGGCGC (((..(((....)))))) | 53.9 °C | -27.2 kcal/mol
92 | GGTTCTACGAAAGTAACC (((..(((....)))))) | 28.2 °C | -19.6 kcal/mol
